hERG protect = hERG rescue from dofetilide block, primary screen, cell-based, CHO-hERG, FluxOR thallium flux, dofetilide IC70. dofetilide IC70 present. activation (rescue from dofetilide block), less the hit threshold, % at 10 µM. actives 0.51% (n = 310,000);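 active means activation above the mean of controls blocked by dofetilide plus 5 SD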;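 further: thallium influx through hERG after potassium depolarization seen as dye fluorescence rise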
KCNK3 block = human KCNK3 channel inhibitors, primary screen, CHO cells, FluxOR thallium flux, B-score | B-score at 10 µM | actives 0.84% (n = 340,000) | Potassium channel subfamily K member 3 (Homo sapiens), O14649 | AID 602410, 2012 | FluxOR fluorescence; active compounds read low;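 active means B-score under library mean minus 4 SD, starting fluorescence ratio at most library mean plus 5 SD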;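 further: more negative B-score means stronger inhibition of thallium flux through KCNK3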
KCNQ1 act = potentiators or activators of KCNQ1 channel, primary screen, cell-based, thallium flux, high-throughput. Potassium voltage-gated channel subfamily KQT member 1 (Homo sapiens), P51787. CHO-K1 KCNQ1, thallium flux FluxOR fluorescence; active compounds read high. B-score at 10 µM. actives 0.35% (n = 310,000). AID 2648, 2010;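 active means fluorescence ratio B-score, a plate-corrected score, at least three library SD, with initial intensity B-score within 5 SD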
Target sequence (P51787 whole entry, looked up): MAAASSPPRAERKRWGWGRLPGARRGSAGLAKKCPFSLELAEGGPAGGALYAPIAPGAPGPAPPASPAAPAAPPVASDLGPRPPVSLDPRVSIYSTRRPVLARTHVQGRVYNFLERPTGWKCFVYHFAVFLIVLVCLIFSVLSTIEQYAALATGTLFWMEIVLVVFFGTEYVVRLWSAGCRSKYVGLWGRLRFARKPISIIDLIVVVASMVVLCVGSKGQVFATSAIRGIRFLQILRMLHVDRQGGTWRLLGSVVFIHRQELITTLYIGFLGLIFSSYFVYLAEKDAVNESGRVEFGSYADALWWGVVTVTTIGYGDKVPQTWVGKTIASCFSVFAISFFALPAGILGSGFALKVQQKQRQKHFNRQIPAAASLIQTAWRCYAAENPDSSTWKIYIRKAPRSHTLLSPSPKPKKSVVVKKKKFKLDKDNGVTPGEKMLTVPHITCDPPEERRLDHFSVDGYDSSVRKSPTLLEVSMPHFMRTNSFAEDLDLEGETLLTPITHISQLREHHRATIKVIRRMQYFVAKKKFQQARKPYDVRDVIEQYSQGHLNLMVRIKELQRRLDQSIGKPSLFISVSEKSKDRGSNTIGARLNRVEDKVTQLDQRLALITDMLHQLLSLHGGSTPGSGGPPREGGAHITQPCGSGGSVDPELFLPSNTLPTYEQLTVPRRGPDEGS
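System: CHO-K1 cells stably expressing KCNQ1 / Medium: assay buffer for compound exposure, DMSO matched across wells / Reagent: thallium- and potassium-containing depolarizing buffer / Compound: one concentration, matched DMSO / Incubation: 20 min compound pretreatment at room temperature / Measured by: kinetic FluxOR fluorescence, 10 s baseline plus 110 s post-stimulus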
KCNK9 inh = KCNK9 potassium channel inhibitors, primary screen, HEK293 cells, thallium flux; B-score at 10 µM; AID 488922, 2010; FluxOR thallium flux fluorescence; active compounds read low; actives 1.2% (n = 310,000);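 active means ratio B-score over 3 SD below the library mean, with starting fluorescence within 5 SD of its mean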;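 further: negative B-score means less thallium flux so channel inhibition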
KCNQ1 inh = inhibitors of human KCNQ1 channel, primary screen, cell-based, thallium flux, high-throughput | Potassium voltage-gated channel subfamily KQT member 1 (Homo sapiens), P51787 | CHO-K1 KCNQ1, FluxOR thallium flux fluorescence; active compounds read high | B-score at 10 µM | actives 1.3% (n = 310,000) | AID 2642, 2010;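 active means compounds whose thallium flux B-score, printed positive for inhibition, exceeds three library SD while starting fluorescence stays within three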;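 further: channel opened by potassium depolarization with thallium stimulus after 20 min compound exposure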
KCNK9 block conf = KCNK9 potassium channel inhibitors, confirmation, HEK293 cells, thallium flux, duplicate | shares compounds with KCNK9 inh | FluxOR thallium flux fluorescence | actives 43% (n = 4,900) | inhibition, % at 10 µM | AID 492992, 2010;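 active means thallium signal inhibited by more than 5 SD of the compound-free buffer control wells, on both duplicate plates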;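 further: 0% = assay buffer control wells without compound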
Kir21 sel = mouse Kir2.1 channel inhibition, confirmation, selectivity assay for KCNK9 modulator project, cell-based, HEK293, thallium flux; AID 492993, 2010; shares compounds with KCNK9 inh; inhibition, % at 10 µM; actives 4% (n = 4,900); Kir2.1 cells, FluxOR thallium flux fluorescence;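 active means thallium signal drop more than 5 SD beyond the mean of the no-compound control wells, seen in both duplicate plates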;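 further: signal is fluorescence rise after thallium addition divided by baseline fluorescence; plate controls were assay buffer only for no effect and full block by chlorpromazine control for full effect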
HEK293 Tl ctr = thallium flux in non-induced HEK293 cells, confirmation, counter-screen for KCNK9 inhibitor project, cell-based, second counter screen, non-induced KCNK9-HEK293 | shares compounds with KCNK9 inh | FluxOR thallium flux | inhibition, % at 10 µM | actives 40% (n = 4,900) | AID 492997, 2010;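 active means thallium signal drop beyond 5 SD of the untreated control mean, on both duplicate plates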;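 further: plate controls were buffer only IC0 wells for no effect and SID17386958 at its maximal inhibitory level for full effect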
Numbers without * were called inactive; i = inactive; · = no result given. Only some compounds are listed: those with a hit (about 3.1% of all), similar ones and a draw of the others.

SMILES	hERG protect	KCNK3 block	KCNQ1 act	KCNK9 inh	KCNQ1 inh	KCNK9 block conf	Kir21 sel	HEK293 Tl ctr
COc1ccc(C(=O)COC(=O)C(CCSC)NS(=O)(=O)c2ccc(Cl)cc2)cc1 (stereo not given)	-5.2	i	i	i	i	i	i	i
N#Cc1ccc(-c2ccc3c(c2)OCO3)nc1SCC(=O)OCc1ccccc1	-7.8	i	i	-10.2*	i	i	i	27.0%*
CCOC(=O)C1=C(COC(=O)c2cc(OC)c(OC)c(OC)c2)NC(=O)NC1C (stereo not given)	-18.8	i	i	i	i	·	·	·
CSc1nc2c(c(C(F)(F)F)n1)CC(C)CC2 (stereo not given)	-4.2	i	i	i	i	·	·	·
CC(=O)Nc1ccc(N(C(=O)c2ccccn2)C(C(=O)NC2CCCCC2)c2ccc(F)cc2)cc1 (stereo not given)	-5.8	i	i	i	i	·	·	·
CCCc1cc(=O)oc2cc(OCc3ccc(OC)cc3)c(Cl)cc12	-8.0	i	i	i	i	·	·	·
COc1cccc(CNC(=O)c2cc3c(C)nc4ccccc4c3o2)c1	-14.1	i	i	i	i	·	·	·
O=C(CCCOc1ccccc1)NC1CCCc2ccccc21 (stereo not given)	-5.4	i	i	i	i	i	i	i
Cc1cccc(-n2c(SCC(N)=O)nc3c(c2=O)C2(CCCC2)Cc2ccccc2-3)c1	-6.3	i	i	-9.04*	i	53.0%*	i	35.0%*
CCSC1=N/C(=C\C=C2/Oc3ccccc3N2CC)C(=O)S1	-10.4	i	i	i	i	·	·	·
Cc1ccc(S(=O)(=O)NCC(c2ccco2)N2CCc3ccccc3C2)cc1 (stereo not given)	-7.3	i	i	i	i	·	·	·
Cc1onc(-c2ccccc2)c1C(=O)N1CCN(S(=O)(=O)c2ccc(OC(F)(F)F)cc2)CC1	-1.4	i	i	i	i	·	·	·
O=C(NCC(c1ccco1)N1CCN(c2ccccc2F)CC1)C(=O)NC1CCCC1 (stereo not given)	-11.6	i	i	i	i	·	·	·
Cc1cc(NC(=S)Nc2cccc3ccccc23)n[nH]1	-4.7	i	i	i	i	·	·	·
Cc1ccc(NC(=O)NNc2cccc(Cl)n2)cc1	-3.8	i	i	i	i	·	·	·
Cc1ccccc1/C=C/c1nc2ccccc2c(=O)n1CCc1ccccc1	-6.9	i	i	-11*	i	24.5%*	i	33.0%*
CC1Cc2ccccc2N1C(=O)c1ccc(N2CCCCC2)c([N+](=O)[O-])c1 (stereo not given)	-12.6	i	i	-11.2*	i	49.0%*	i	25.0%*
COc1ccc(Nc2nc(NCC3CCCO3)c3ccccc3n2)c(OC)c1 (stereo not given)	-11.4	i	i	i	i	·	·	·
CN(Cc1nccs1)C(=O)C1CCC(=O)N(CCCc2ccccc2)C1 (stereo not given)	-6.5	i	i	i	i	·	·	·
c1cnc(SCCOc2cccc3ccccc23)nc1	-2.9	i	i	-9.91*	i	48.0%*	i	38.0%*
Cc1cc(C(=O)CSc2ccc(F)cc2)cc(C)c1OC(=S)N(C)C	-9.3	i	i	i	i	i	i	31.5%*
O=C(OCCOc1cccc(Cl)c1)c1ccc(F)c(S(=O)(=O)N2CCOCC2)c1	·	i	·	·	·	·	·	·
COCc1nnc(NC(=O)C2CCN(C(=O)c3ccco3)CC2)s1	-3.0	i	i	i	i	·	·	·
CCCSc1nc(C)cc(=O)[nH]1	-4.3	i	i	i	i	·	·	·
COCC(C)n1c(SCC(=O)Nc2c(C)n(C)n(-c3ccccc3)c2=O)nc2ccccc2c1=O (stereo not given)	·	i	·	·	·	·	·	·
SMILES	hERG protect	KCNK3 block	KCNQ1 act	KCNK9 inh	KCNQ1 inh	KCNK9 block conf	Kir21 sel	HEK293 Tl ctr
COC(=O)[C@H](Cc1ccccc1)NC(=O)C1CCN(C(=O)[C@H](C)NS(=O)(=O)c2ccc(C)cc2)CC1	-3.6	i	i	i	i	·	·	·
C/C(CC(=O)Nc1ccc([N+](=O)[O-])cc1)=N/NC(=O)C1CC12CCC2 (stereo not given)	-15.1	i	i	i	i	·	·	·
CCOC(=O)C1=C(C)N=C2SC(C)C(=O)N2C1c1ccc(OC(C)=O)c(OC)c1 (stereo not given)	-7.2	i	i	-14.5*	i	63.0%*	i	33.5%*
COc1ccccc1Oc1ccc(N/C=C/C(=O)c2ccco2)cc1	-8.0	i	i	i	i	·	·	·
CC/C(=N\NC(=S)Nc1ccc(OC)cc1)c1ccc(OC(F)F)cc1	0.2	i	i	i	i	i	i	i
O=C(c1cccc(S(=O)(=O)N2CCOCC2)c1)N1CCN(c2ccccc2)CC1	·	i	·	·	·	·	·	·
NC(=O)c1cc(S(=O)(=O)N2CCCC2)ccc1OCCOc1ccccc1F	·	i	·	·	·	·	·	·
COc1cc(NC(=O)COc2cc(O)c3c(c2)OC(C)(C)CC3=O)cc(OC)c1	-5.0	i	i	i	i	·	·	·
Cc1nnc(C)n1/N=C/c1c(O)ccc2ccccc12	-4.6	i	i	i	i	·	·	·
COc1ccc(/C=C2\CCCC3C2=NN(C(=O)CSc2ncn[nH]2)C3c2ccc(OC)cc2)cc1 (stereo not given)	-10.6	i	i	i	i	·	·	·
CCCCCCCCCCn1c2c(c(=N)c3c1CCC3)CCC2	57.7*	i	i	-18*	6*	63.0%*	85.5%*	25.5%*
Cc1ccc(NC(=S)NN(C)c2cc(C)nc(C)n2)cc1	-8.1	i	i	i	i	·	·	·
CC(=O)c1ccc(OCC(=O)Nc2cccc(C(=O)Nc3c(C)n(C)n(-c4ccccc4)c3=O)c2)cc1	·	i	·	·	·	·	·	·

Source: PubChem BioAssay
